Reference: ChEMBL document CHEMBL1157594, “Synthesis and evaluation of a set of 4-phenylpiperidines and 4-phenylpiperazines as D2 receptor ligands and the discovery of the dopaminergic stabilizer 4-[3-(methylsulfonyl)phenyl]-1-propylpiperidine (huntexil, pridopidine, ACR16)” (J Med Chem, 2010)

How the values were obtained:
D(2) dopamine receptor [1] = target: T1, D(2) dopamine receptor (Homo sapiens, UniProt P14416); assay: biochemical; format: cell-based, HEK293
D(2) dopamine receptor [2] = target: T1, D(2) dopamine receptor; assay: biochemical; format: cell-based, HEK293; remark: listed apart in the source
Rattus norvegicus [3] = assay: Reduction in 3,4-dihydroxyphenylacetic acid level in Sprague-Dawley rat striatum at 100 umol/kg, sc relative to saline treated control; format: functional; set-up: scale not given: the % may be the effect or the level left
Outline: (§1)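 Striatal DOPAC measured post-mortem after a single test-compound dose. Each level is expressed as a percentage of the saline-treated control, with n = 4. Significance was tested by Student's t test (P<0.05).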

Rattus norvegicus [4] = assay: Reduction in spontaneous locomotor activity in Sprague-Dawley rat striatum at 100 umol/kg, sc relative to control; format: functional; set-up: scale not given: the % may be the effect or the level left
Rattus norvegicus [5] = assay: Reduction in amphetamine-induced locomotor activity in Sprague-Dawley rat striatum at 100 umol/kg, sc relative to control; format: functional; set-up: scale not given: the % may be the effect or the level left
Outline: (§2)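 Rats were pretreated with amphetamine (1.5 mg/kg intraperitoneally). Locomotor activity was recorded 15-60 min after test-compound injection, measured at 25 Hz and compared with amphetamine-pretreated controls, with n = 4.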

Rattus norvegicus [6] = assay: Reduction in 3,4-dihydroxyphenylacetic acid level in Sprague-Dawley rat striatum at 33 umol/kg, sc relative to saline treated control; format: functional; set-up: scale not given: the % may be the effect or the level left
Outline: as §1

Rattus norvegicus [7] = assay: Reduction in spontaneous locomotor activity in Sprague-Dawley rat striatum at 33 umol/kg, sc relative to control; format: functional; set-up: scale not given: the % may be the effect or the level left
Rattus norvegicus [8] = assay: Reduction in amphetamine-induced locomotor activity in Sprague-Dawley rat striatum at 33 umol/kg, sc relative to control; format: functional; set-up: scale not given: the % may be the effect or the level left
Outline: as §2

Rattus norvegicus [9] = assay: Reduction in amphetamine-induced locomotor activity in Sprague-Dawley rat striatum at 50 umol/kg, sc relative to control; format: functional; set-up: scale not given: the % may be the effect or the level left
Outline: (§3)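 Rats were pretreated with amphetamine at 1.5 mg/kg intraperitoneally. Locomotor activity was recorded from 15 to 60 min after injection, sampled at 25 Hz, and compared with amphetamine-pretreated controls (n = 4).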

Rattus norvegicus [10] = assay: Reduction in 3,4-dihydroxyphenylacetic acid level in Sprague-Dawley rat striatum at 6.59 umol/kg, sc relative to saline treated control; format: functional; set-up: scale not given: the % may be the effect or the level left
Outline: as §1

Rattus norvegicus [11] = assay: Reduction in spontaneous locomotor activity in Sprague-Dawley rat striatum at 6.59 umol/kg, sc relative to control; format: functional; set-up: scale not given: the % may be the effect or the level left
Rattus norvegicus [12] = assay: Reduction in 3,4-dihydroxyphenylacetic acid level in Sprague-Dawley rat striatum at 7.68 umol/kg, sc relative to saline treated control; format: functional; set-up: scale not given: the % may be the effect or the level left
Outline: (§4)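 Striatal DOPAC was measured by post-mortem biochemistry in rat striatum and expressed relative to saline-injected controls (n = 4). Significance was tested by Student's t test at P<0.05.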

Rattus norvegicus [13] = assay: Reduction in spontaneous locomotor activity in Sprague-Dawley rat striatum at 7.68 umol/kg, sc relative to control; format: functional; set-up: scale not given: the % may be the effect or the level left
Outline: (§5)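 Locomotor activity was recorded in partly habituated rats from 15 to 60 min after injection, sampled at 25 Hz. It was expressed as a percentage of saline control.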

Rattus norvegicus [14] = assay: Reduction in amphetamine-induced locomotor activity in Sprague-Dawley rat striatum at 7.68 umol/kg, sc relative to control; format: functional; set-up: scale not given: the % may be the effect or the level left
Outline: as §3

Rattus norvegicus [15] = assay: Reduction in 3,4-dihydroxyphenylacetic acid level in Sprague-Dawley rat striatum at 1 umol/kg, sc relative to saline treated control; format: functional; set-up: scale not given: the % may be the effect or the level left
Outline: as §4

Rattus norvegicus [16] = assay: Reduction in spontaneous locomotor activity in Sprague-Dawley rat striatum at 1 umol/kg, sc relative to control; format: functional; set-up: scale not given: the % may be the effect or the level left
Outline: as §5

Rattus norvegicus [17] = assay: Reduction in amphetamine-induced locomotor activity in Sprague-Dawley rat striatum at 1 umol/kg, sc relative to control; format: functional; set-up: scale not given: the % may be the effect or the level left
Outline: as §3

Rattus norvegicus [18] = assay: Reduction in 3,4-dihydroxyphenylacetic acid level in Sprague-Dawley rat striatum at 10.5 umol/kg, sc relative to saline treated control; format: functional; set-up: scale not given: the % may be the effect or the level left
Outline: as §4

Rattus norvegicus [19] = assay: Reduction in spontaneous locomotor activity in Sprague-Dawley rat striatum at 10.5 umol/kg, sc relative to control; format: functional; set-up: scale not given: the % may be the effect or the level left
Outline: as §5

Rattus norvegicus [20] = assay: Reduction in amphetamine-induced locomotor activity in Sprague-Dawley rat striatum at 10.5 umol/kg, sc relative to control; format: functional; set-up: scale not given: the % may be the effect or the level left
Outline: as §3

Rattus norvegicus [21] = assay: Reduction in 3,4-dihydroxyphenylacetic acid level in Sprague-Dawley rat striatum at 117 umol/kg, sc relative to saline treated control; format: functional; set-up: scale not given: the % may be the effect or the level left
Outline: as §1

Rattus norvegicus [22] = assay: Reduction in spontaneous locomotor activity in Sprague-Dawley rat striatum at 117 umol/kg, sc relative to control; format: functional; set-up: scale not given: the % may be the effect or the level left

T1 sequence (P14416 whole entry): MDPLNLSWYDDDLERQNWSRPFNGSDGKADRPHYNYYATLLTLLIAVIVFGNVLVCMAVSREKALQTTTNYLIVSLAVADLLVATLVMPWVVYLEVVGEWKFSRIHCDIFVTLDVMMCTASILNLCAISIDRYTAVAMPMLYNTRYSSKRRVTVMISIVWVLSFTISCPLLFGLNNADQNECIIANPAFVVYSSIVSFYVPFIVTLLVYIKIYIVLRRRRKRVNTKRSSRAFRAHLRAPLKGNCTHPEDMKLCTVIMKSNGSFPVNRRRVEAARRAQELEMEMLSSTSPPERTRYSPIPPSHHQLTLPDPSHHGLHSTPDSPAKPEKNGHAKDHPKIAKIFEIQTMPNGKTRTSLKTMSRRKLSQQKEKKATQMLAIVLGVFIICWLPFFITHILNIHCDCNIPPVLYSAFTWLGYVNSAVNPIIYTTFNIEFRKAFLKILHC

SMILES: CCCN1CCC[C@@H](c2cccc(S(C)(=O)=O)c2)C1
- Ki (D(2) dopamine receptor [1]): 3880 nM
- Ki (D(2) dopamine receptor [2]): 755 nM
- Activity (Rattus norvegicus [3]): 260%
- Activity (Rattus norvegicus [4]): 215%
- Activity (Rattus norvegicus [5]): 37%

SMILES: CCCN1CCN(c2cccc(O)c2)CC1
- Ki (D(2) dopamine receptor [1]): 721 nM
- Ki (D(2) dopamine receptor [2]): 69 nM
- Activity (Rattus norvegicus [6]): 261%
- Activity (Rattus norvegicus [7]): 31%
- Activity (Rattus norvegicus [8]): 16%

SMILES: Oc1cccc(C2CCN(Cc3ccccc3)CC2)c1
- Ki (D(2) dopamine receptor [1]): 285 nM
- Ki (D(2) dopamine receptor [2]): 35 nM
- Activity (Rattus norvegicus [6]): 317%
- Activity (Rattus norvegicus [7]): 85%
- Activity (Rattus norvegicus [8]): 12%

SMILES: CCCN1CCC(c2cccc(O)c2)CC1
- Ki (D(2) dopamine receptor [1]): 2570 nM
- Ki (D(2) dopamine receptor [2]): 349 nM

SMILES: CS(=O)(=O)c1cccc(C2CCN(Cc3ccccc3)CC2)c1
- Ki (D(2) dopamine receptor [1]): 841 nM
- Ki (D(2) dopamine receptor [2]): 392 nM
- Activity (Rattus norvegicus [6]): 310%
- Activity (Rattus norvegicus [7]): 44%
- Activity (Rattus norvegicus [9]): 6%

SMILES: CCCN1CCN(c2cccc(S(C)(=O)=O)c2)CC1
- Ki (D(2) dopamine receptor [1]): 1210 nM
- Ki (D(2) dopamine receptor [2]): 664 nM
- Activity (Rattus norvegicus [6]): 310%
- Activity (Rattus norvegicus [7]): 27%
- Activity (Rattus norvegicus [8]): 6%

SMILES: CS(=O)(=O)c1cccc(N2CCN(Cc3ccccc3)CC2)c1
- Ki (D(2) dopamine receptor [1]): 1920 nM
- Ki (D(2) dopamine receptor [2]): 431 nM
- Activity (Rattus norvegicus [3]): 248%
- Activity (Rattus norvegicus [4]): 17%
- Activity (Rattus norvegicus [5]): 15%

SMILES: Oc1cccc(N2CCN(Cc3ccccc3)CC2)c1
- Activity (Rattus norvegicus [3]): 108%
- Activity (Rattus norvegicus [4]): 8%
- Activity (Rattus norvegicus [5]): 10%

SMILES: CN1CCc2cccc3c2[C@H]1Cc1ccc(O)c(O)c1-3 [APOMORPHINE]
- Activity (Rattus norvegicus [10]): 77%
- Activity (Rattus norvegicus [11]): 7118%

SMILES: O=C1CCc2ccc(OCCCCN3CCN(c4cccc(Cl)c4Cl)CC3)cc2N1 [ARIPIPRAZOLE]
- Activity (Rattus norvegicus [12]): 150%
- Activity (Rattus norvegicus [13]): 2%
- Activity (Rattus norvegicus [14]): 9%

SMILES: O=c1[nH]c2cccc(N3CCN(Cc4cccc(-c5ccccc5)c4)CC3)c2o1 [BIFEPRUNOX]
- Activity (Rattus norvegicus [12]): 152%
- Activity (Rattus norvegicus [13]): 7%
- Activity (Rattus norvegicus [14]): 5%

SMILES: O=C(CCCN1CCC(O)(c2ccc(Cl)cc2)CC1)c1ccc(F)cc1 [HALOPERIDOL]
- Activity (Rattus norvegicus [15]): 425%
- Activity (Rattus norvegicus [16]): 7%
- Activity (Rattus norvegicus [17]): 1%

SMILES: Cc1cc2c(s1)Nc1ccccc1N=C2N1CCN(C)CC1 [OLANZAPINE]
- Activity (Rattus norvegicus [18]): 362%
- Activity (Rattus norvegicus [19]): 17%
- Activity (Rattus norvegicus [20]): 6%

SMILES: CCCN1CCC[C@@H](c2cccc(O)c2)C1 [PRECLAMOL]
- Activity (Rattus norvegicus [21]): 175%
- Activity (Rattus norvegicus [22]): 37%

SMILES: CCCN1CCC(c2cccc(S(C)(=O)=O)c2)CC1 [PRIDOPIDINE]
- Ki (D(2) dopamine receptor [1]): 17500 nM
- Ki (D(2) dopamine receptor [2]): 7520 nM
- Activity (Rattus norvegicus [3]): 265%
- Activity (Rattus norvegicus [4]): 262%
